Measured values published in ChEMBL document CHEMBL5108089, “Structure-based discovery of potent inhibitors of Axl: design, synthesis, and biological evaluation” (RSC Med Chem, 2022).
Activity calls are given as the source filed them. The rule behind the calls is not given here.

Assays:
[1] = molecular target: Tyrosine-protein kinase receptor UFO (Homo sapiens) (UniProt P30530); test: Inhibition of Axl (unknown origin) a 1 uM relative to control
Summary of the method: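 Ran 40 min at room temperature, stopped with 0.5% phosphoric acid, then filter-bound, washed and scintillation-counted. Inhibition was calculated as 100 − activity (%), given as mean ±SD.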

Calu-3 = test: Antiproliferative activity against human Calu-3 cells assessed as inhibition of cell growth incubated for 72 hrs by CCK-8 assay; type: functional
Summary of the method: (§1)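 Plated at 10000 cells/well. Dose series topped at 10 uM for test compound and at 1 uM for the staurosporine reference. Read-outs were CC50 and maximum % inhibition.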

143B = test: Antiproliferative activity against human 143B cells assessed as inhibition of cell growth incubated for 72 hrs by CCK-8 assay; type: functional
HT-29 = test: Antiproliferative activity against human HT-29 cells assessed as inhibition of cell growth incubated for 72 hrs by CCK-8 assay; type: functional
EVSA-T = test: Antiproliferative activity against human EVSA-T cells assessed as inhibition of cell growth incubated for 72 hrs by CCK-8 assay; type: functional
T-24 = test: Antiproliferative activity against human T24 cells assessed as inhibition of cell growth incubated for 72 hrs by CCK-8 assay; type: functional
[2] = molecular target: Aurora kinase A (Homo sapiens) (UniProt O14965); test: Inhibition of Aurora A (unknown origin) at 1 uM
Sequence of Aurora kinase A (Homo sapiens) (O14965 whole entry): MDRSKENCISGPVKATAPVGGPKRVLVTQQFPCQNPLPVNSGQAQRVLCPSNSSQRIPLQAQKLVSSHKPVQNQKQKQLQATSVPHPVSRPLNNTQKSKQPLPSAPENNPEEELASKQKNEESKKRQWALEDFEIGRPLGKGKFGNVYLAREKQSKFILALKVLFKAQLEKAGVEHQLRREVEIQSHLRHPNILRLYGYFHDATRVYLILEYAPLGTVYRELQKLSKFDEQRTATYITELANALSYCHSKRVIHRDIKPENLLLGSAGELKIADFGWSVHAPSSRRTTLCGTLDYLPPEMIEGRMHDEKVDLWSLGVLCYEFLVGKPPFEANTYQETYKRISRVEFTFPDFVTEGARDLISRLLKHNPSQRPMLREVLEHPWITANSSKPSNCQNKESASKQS

[3] = AUC (0 to last) in Sprague-Dawley rat at 5 mg/kg, po measured upto 24 hrs by LC-MS/MS analysis; type: ADME, organism-based; parameters: dose 5 mg/kg, time < 24 hrs, route po; settings: in vivo
[4] = Cmax in Sprague-Dawley rat at 5 mg/kg, po measured upto 24 hrs by LC-MS/MS analysis; type: ADME, organism-based; parameters: dose 5 mg/kg, time < 24 hrs, route po; settings: in vivo
FaDu = test: Antiproliferative activity against human FaDu cells assessed as inhibition of cell growth incubated for 72 hrs by CCK-8 assay; type: functional
[5] = Antiproliferative activity against human NCI-H1954 cells assessed as inhibition of cell growth incubated for 72 hrs by CCK-8 assay; type: functional
[6] = Intrinsic clearance in rat; type: ADME
[7] = Oral bioavailability in Sprague-Dawley rat at 5 mg/kg measured upto 24 hrs by LC-MS/MS analysis; type: ADME, organism-based; settings: in vivo
Raji = test: Antiproliferative activity against human Raji cells assessed as inhibition of cell growth incubated for 72 hrs by CCK-8 assay; type: functional
Summary of the method: (§2)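 8000 cells/well. Test compound was serially diluted from a 10 uM top concentration and staurosporine from 1 uM. CC50 and maximum % inhibition are reported.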

KU812 cell line = test: Antiproliferative activity against human KU812 cells assessed as inhibition of cell growth incubated for 72 hrs by CCK-8 assay; type: functional; summary of the method: as §1
[8] = Half-life in Sprague-Dawley rat at 1 mg/kg, iv measured upto 24 hrs by LC-MS/MS analysis; type: ADME, organism-based; settings: in vivo
PC-3 = test: Antiproliferative activity against human PC-3 cells assessed as inhibition of cell growth incubated for 72 hrs by CCK-8 assay; type: functional
NAMALVA = test: Antiproliferative activity against human NAMALVA cells assessed as inhibition of cell growth incubated for 72 hrs by CCK-8 assay; type: functional; summary of the method: as §1
MGC-803 = test: Antiproliferative activity against human MGC-803 cells assessed as inhibition of cell growth incubated for 72 hrs by CCK-8 assay; type: functional
HCC827 = test: Antiproliferative activity against human HCC827 cells assessed as inhibition of cell growth incubated for 72 hrs by CCK-8 assay; type: functional
MOLM-13 = test: Antiproliferative activity against human MOLM-13 cells assessed as inhibition of cell growth incubated for 72 hrs by CCK-8 assay; type: functional
[9] = molecular target: Hepatocyte growth factor receptor (Homo sapiens) (UniProt P08581); test: Inhibition of Met (unknown origin) at 1 uM relative to control
Sequence of Hepatocyte growth factor receptor (Homo sapiens) (P08581 whole entry): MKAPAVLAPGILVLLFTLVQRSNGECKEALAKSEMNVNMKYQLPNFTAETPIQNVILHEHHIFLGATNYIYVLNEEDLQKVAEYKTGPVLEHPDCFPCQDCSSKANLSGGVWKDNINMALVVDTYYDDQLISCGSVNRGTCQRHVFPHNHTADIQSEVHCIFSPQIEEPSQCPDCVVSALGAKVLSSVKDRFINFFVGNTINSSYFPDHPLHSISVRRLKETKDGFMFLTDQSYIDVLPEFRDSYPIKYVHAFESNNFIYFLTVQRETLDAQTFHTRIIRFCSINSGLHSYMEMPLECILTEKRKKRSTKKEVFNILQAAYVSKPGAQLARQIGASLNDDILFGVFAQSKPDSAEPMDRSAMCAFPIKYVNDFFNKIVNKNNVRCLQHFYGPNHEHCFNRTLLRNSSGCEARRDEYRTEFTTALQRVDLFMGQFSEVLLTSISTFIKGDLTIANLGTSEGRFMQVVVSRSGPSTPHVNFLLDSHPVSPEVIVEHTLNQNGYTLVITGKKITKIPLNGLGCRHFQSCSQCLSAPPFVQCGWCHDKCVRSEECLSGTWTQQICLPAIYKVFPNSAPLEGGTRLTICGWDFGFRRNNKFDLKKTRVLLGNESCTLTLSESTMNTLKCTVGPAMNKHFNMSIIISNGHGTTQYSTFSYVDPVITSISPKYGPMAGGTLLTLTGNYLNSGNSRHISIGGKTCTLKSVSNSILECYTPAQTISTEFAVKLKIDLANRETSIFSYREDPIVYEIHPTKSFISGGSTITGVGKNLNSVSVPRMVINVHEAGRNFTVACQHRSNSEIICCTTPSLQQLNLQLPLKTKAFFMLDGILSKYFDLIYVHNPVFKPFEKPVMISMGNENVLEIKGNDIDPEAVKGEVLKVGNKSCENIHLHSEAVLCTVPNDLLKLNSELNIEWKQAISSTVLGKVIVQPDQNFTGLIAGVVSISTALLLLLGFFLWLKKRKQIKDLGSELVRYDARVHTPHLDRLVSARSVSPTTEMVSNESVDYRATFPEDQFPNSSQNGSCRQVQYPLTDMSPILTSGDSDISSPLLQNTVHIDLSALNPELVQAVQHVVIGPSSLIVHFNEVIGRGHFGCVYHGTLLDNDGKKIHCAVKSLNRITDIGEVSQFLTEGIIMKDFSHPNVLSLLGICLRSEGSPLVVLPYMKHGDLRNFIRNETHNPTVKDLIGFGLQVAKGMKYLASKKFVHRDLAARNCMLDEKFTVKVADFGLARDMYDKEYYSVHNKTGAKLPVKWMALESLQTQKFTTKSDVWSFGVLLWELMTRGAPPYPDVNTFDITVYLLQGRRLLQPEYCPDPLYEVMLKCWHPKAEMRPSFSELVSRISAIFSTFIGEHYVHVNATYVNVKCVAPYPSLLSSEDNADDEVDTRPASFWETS

HEL 92.1.7 = test: Antiproliferative activity against human HEL 92.1.7 cells assessed as inhibition of cell growth incubated for 72 hrs by CCK-8 assay; type: functional; summary of the method: as §2
[10] = Clearance in Sprague-Dawley rat at 1 mg/kg, iv measured upto 24 hrs by LC-MS/MS analysis; type: ADME, organism-based; settings: in vivo
Hep 3B2 = test: Antiproliferative activity against human Hep 3B2.1-7 cells assessed as inhibition of cell growth incubated for 72 hrs by CCK-8 assay; type: functional; settings: Hep3B
MCF7 = test: Antiproliferative activity against human MCF7 cells assessed as inhibition of cell growth incubated for 72 hrs by CCK-8 assay; type: functional
[11] = molecular target: Tyrosine-protein kinase Mer (Homo sapiens) (UniProt Q12866); test: Inhibition of Mer (unknown origin) at 1 uM
Sequence of Tyrosine-protein kinase Mer (Homo sapiens) (Q12866 whole entry): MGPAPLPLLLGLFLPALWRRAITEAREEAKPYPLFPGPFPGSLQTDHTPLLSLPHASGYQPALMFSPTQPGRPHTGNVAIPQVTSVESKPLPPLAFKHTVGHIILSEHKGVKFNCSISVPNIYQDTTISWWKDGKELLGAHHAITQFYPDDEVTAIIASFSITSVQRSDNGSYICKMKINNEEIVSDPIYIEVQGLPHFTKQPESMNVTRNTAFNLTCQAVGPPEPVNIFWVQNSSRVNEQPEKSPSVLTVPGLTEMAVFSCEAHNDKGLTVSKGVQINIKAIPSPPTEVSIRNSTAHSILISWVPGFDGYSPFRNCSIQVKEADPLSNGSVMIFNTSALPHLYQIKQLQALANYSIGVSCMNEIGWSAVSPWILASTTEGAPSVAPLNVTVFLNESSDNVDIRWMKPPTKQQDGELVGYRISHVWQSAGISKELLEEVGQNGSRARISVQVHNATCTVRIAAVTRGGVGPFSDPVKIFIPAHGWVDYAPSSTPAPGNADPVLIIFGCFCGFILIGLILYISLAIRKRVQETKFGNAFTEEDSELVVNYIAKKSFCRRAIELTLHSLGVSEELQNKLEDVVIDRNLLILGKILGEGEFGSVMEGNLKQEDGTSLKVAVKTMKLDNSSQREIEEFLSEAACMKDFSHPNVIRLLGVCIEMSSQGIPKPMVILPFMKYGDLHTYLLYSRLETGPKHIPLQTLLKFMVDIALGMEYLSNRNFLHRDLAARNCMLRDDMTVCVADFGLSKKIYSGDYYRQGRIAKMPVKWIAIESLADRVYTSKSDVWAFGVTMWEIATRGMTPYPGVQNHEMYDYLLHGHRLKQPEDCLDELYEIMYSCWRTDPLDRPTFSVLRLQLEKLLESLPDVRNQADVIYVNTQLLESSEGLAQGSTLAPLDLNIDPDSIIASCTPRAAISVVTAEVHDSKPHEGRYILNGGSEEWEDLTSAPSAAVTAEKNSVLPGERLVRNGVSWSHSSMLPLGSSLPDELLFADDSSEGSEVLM

[12] = Intrinsic clearance in human; type: ADME
[13] = Half-life in Sprague-Dawley rat at 5 mg/kg, po measured upto 24 hrs by LC-MS/MS analysis; type: ADME, organism-based; settings: in vivo
SW-620 = test: Antiproliferative activity against human SW620 cells assessed as inhibition of cell growth incubated for 72 hrs by CCK-8 assay; type: functional
A-375 = test: Antiproliferative activity against human A-375 cells assessed as inhibition of cell growth incubated for 72 hrs by CCK-8 assay; type: functional
SNU-16 = test: Antiproliferative activity against human SNU-16 cells assessed as inhibition of cell growth incubated for 72 hrs by CCK-8 assay; type: functional; summary of the method: as §2
[14] = Metabolic stability in rat liver microsomes assessed as intrinsic clearance preincubated for 10 mins followed by NADPH addition and measured upto 60 mins by LC-MS/MS analysis; type: ADME, Microsome; settings: time < 70 min, read-out: CLH

Sequence of Tyrosine-protein kinase receptor UFO (Homo sapiens) (P30530 whole entry): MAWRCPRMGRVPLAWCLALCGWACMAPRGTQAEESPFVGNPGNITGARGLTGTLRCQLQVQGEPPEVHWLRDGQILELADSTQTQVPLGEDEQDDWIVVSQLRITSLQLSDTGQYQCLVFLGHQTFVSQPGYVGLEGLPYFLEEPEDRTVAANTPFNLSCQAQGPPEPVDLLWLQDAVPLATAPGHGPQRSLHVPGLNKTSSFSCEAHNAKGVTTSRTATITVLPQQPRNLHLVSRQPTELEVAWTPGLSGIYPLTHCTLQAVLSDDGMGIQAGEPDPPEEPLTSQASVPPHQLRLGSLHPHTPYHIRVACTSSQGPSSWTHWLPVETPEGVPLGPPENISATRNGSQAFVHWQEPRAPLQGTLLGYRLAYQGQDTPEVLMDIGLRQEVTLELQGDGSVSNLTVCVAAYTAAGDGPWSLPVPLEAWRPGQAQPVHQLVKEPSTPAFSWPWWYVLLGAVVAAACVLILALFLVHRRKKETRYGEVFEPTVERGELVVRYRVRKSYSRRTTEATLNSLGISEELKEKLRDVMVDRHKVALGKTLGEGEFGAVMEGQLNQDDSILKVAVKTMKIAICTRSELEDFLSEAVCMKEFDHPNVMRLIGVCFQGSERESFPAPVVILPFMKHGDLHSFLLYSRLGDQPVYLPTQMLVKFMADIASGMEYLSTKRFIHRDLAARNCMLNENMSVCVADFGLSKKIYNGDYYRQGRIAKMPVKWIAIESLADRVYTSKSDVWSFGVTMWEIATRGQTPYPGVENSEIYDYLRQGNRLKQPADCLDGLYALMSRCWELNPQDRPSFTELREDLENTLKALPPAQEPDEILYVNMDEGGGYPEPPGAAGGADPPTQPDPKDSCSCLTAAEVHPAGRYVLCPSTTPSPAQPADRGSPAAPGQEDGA

CC(C)n1cnc(-c2ccccc2Nc2nc(Nc3ccc(N(C)C4CCN(C)CC4)cc3)ncc2Cl)n1
inhibition [1]: 90%
CC50 (Calu-3): 107 nM
CC50 (143B): 1340 nM
CC50 (HT-29): 504 nM
CC50 (EVSA-T): 1150 nM
CC50 (T-24): 933 nM
inhibition [2]: Active
AUClast [3]: 1180 ng·h/mL
Cmax [4]: 83.9 ng/mL
CC50 (FaDu): 79.8 nM
CC50 [5]: 1210 nM
CLint scaled [6]: 33.9 mL/min/kg
bioavailability [7]: 56.1%
CC50 (Raji): 4560 nM
CC50 (KU812 cell line): 233 nM
half-life [8]: 6.6 h
CC50 (PC-3): 5590 nM
CC50 (NAMALVA): 494 nM
CC50 (MGC-803): 103 nM
CC50 (HCC827): 2050 nM
CC50 (MOLM-13): 206 nM
inhibition [9]: 70%
CC50 (HEL 92.1.7): 457 nM
clearance [10]: 36.7 mL/min/kg
CC50 (Hep 3B2): 81.2 nM
CC50 (MCF7): 5190 nM
inhibition [11]: Active
CLint scaled [12]: 12 mL/min/kg
half-life [13]: 6.45 h
CC50 (SW-620): 349 nM
CC50 (A-375): 23900 nM
CC50 (SNU-16): 149 nM
CLint scaled [14]: 87.7 mL/min/kg
